Measurements: ChEMBL document CHEMBL5252513, “Identification of a Benzoisoxazoloazepine Inhibitor (CPI-0610) of the Bromodomain and Extra-Terminal (BET) Family as a Candidate for Human Clinical Trials” (J Med Chem, 2016)
Calls of active or inactive are those of the source. The calls are words filed in the database; no cut-off is given here.

Legend:
[1] = tested on: MV4-11; experiment: Antitumor activity against human MV4-11 cells xenografted in BALB/c mouse assessed as complete tumor growth inhibition at 2 mg/kg,iv BIW in presence of at 10 mg/kg,sc BID for 28 days; assay type: functional, organism-based; conditions: time 28.0 day
[2] = tested on: MV4-11; experiment: Antitumor activity against human MV4-11 cells xenografted in BALB/c mouse assessed as modest tumor growth inhibition at 2 mg/kg,iv BIW for 28 days; assay type: functional, organism-based; conditions: time 28.0 day
[3] = Toxicity against BALB/c mouse plasma xenografted with human MV4-11 cells assessed as body weight loss at 2 mg/kg,iv BIW in presence of at 10 mg/kg,sc BID for 28 days; assay type: organism-based; conditions: in vivo, 672 h, time 28 day
Outline: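 MV-4-11 acute myeloid leukemia mouse xenograft; BET inhibitor given subcutaneously 10 mg/kg twice daily, doxorubicin 2 mg/kg IV twice weekly, alone or combined, for 28 days; body weight change (%) tracked over treatment against vehicle.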

[4] = tested on: MV4-11; experiment: Antitumor activity against human MV4-11 cells xenografted in BALB/c mouse assessed as slower tumor regrowth after drug therapy removal at 2 mg/kg,iv BIW in presence of at 10 mg/kg,sc BID for 28 days and measured after 28 days; assay type: functional, organism-based; conditions: time 28.0 day
[5] = biological target: T1, Bromodomain-containing protein 4 (Homo sapiens, UniProt O60885); experiment: Displacement of biotinylated JQ1 from BRD4 BD1 (unknown origin) incubated for 20 mins by AlphaLISA assay
[6] = biological target: T1, Bromodomain-containing protein 4; experiment: Inhibition of BRD4 BD1 (unknown origin) using biotinylated ligand incubated for 60 mins by TR-FRET assay
[7] = Intrinsic clearance in human liver microsomes; assay type: ADME, Microsome; conditions: read-out: CLH
[8] = Intrinsic clearance in rat liver microsomes; assay type: ADME, Microsome
[9] = Intrinsic clearance in dog liver microsomes; assay type: ADME, Canis lupus familiaris, Microsome; conditions: read-out: CLH
[10] = Protein binding in dog plasma; assay type: ADME, cell-free, Canis lupus familiaris; conditions: read-out: PPB (converted)
[11] = Protein binding in mouse plasma; assay type: ADME, cell-free; conditions: read-out: PPB (converted)
[12] = Protein binding in rat plasma; assay type: ADME, cell-free; conditions: read-out: PPB (converted)
[13] = Intrinsic clearance in mouse liver microsomes; assay type: ADME, Microsome; conditions: read-out: CLH
[14] = biological target: T1, Bromodomain-containing protein 4; experiment: Inhibition of BRD4 BD1 in human MV4-11 cells assessed as reduction of MYC RNA expression after 4 hrs by PCR analysis; assay type: cell-based
[15] = Protein binding in human plasma; assay type: ADME, cell-free; conditions: read-out: PPB (converted)
[16] = Tmax in rat at 10 mg/kg,po; assay type: ADME, organism-based; conditions: in vivo
[17] = Clearance in rat assessed as liver blood flow at 1 mg/kg,iv; assay type: ADME, organism-based; conditions: in vivo
[18] = Unbound AUC in rat at 10 mg/kg,po; assay type: ADME, organism-based; conditions: in vivo
[19] = Volume of distribution at steady state in rat at 1 mg/kg,iv; assay type: ADME, organism-based; conditions: in vivo, read-out: Vdss
[20] = Total clearance in rat at 1 mg/kg,iv; assay type: ADME, organism-based; conditions: in vivo
[21] = Cmax in rat at 10 mg/kg,po; assay type: ADME, organism-based; design: dose 10 mg/kg, route po; conditions: in vivo
[22] = Unbound clearance in rat at 1 mg/kg,iv; assay type: ADME, organism-based; conditions: in vivo
[23] = Half life in rat plasma at 1 mg/kg,iv; assay type: ADME, organism-based
[24] = AUC (0 to infinity) in rat at 10 mg/kg,po; assay type: ADME, organism-based; design: dose 10 mg/kg, route po; conditions: in vivo
[25] = Oral bioavailability in rat at 10 mg/kg; assay type: ADME, organism-based; conditions: in vivo
[26] = biological target: T1, Bromodomain-containing protein 4; experiment: Inhibition of BRD4 BD1 in human Raji cells assessed as reduction of MYC RNA expression after 4 hrs by PCR analysis; assay type: cell-based
[27] = AUC (0 to infinity) in rat at 5 mg/kg,po; assay type: ADME, organism-based; design: dose 5 mg/kg, route po; conditions: in vivo
[28] = Unbound AUC in rat at 5 mg/kg,po; assay type: ADME, organism-based; conditions: in vivo
[29] = Tmax in rat at 5 mg/kg,po; assay type: ADME, organism-based; conditions: in vivo
[30] = Cmax in rat at 5 mg/kg,po; assay type: ADME, organism-based; design: dose 5 mg/kg, route po; conditions: in vivo
[31] = Oral bioavailability in rat at 5 mg/kg; assay type: ADME, organism-based; conditions: in vivo

Row | SMILES | IC50 [6] | predicted hepatic clearance [7] | predicted hepatic clearance (CLH) [8] | predicted hepatic clearance [9] | fraction unbound [10] | fraction unbound [11] | fraction unbound [12] | predicted hepatic clearance [13] | EC50 [14] | fraction unbound [15] | QH [17] | Vd [19] | clearance [20] | CL free [22] | half-life [23] | further results
1 | COc1cccc2c1C(=O)c1c(O)c3c(c(O)c1C2=O)C[C@@](O)(C(=O)CO)C[C@@H]3O[C@H]1C[C@H](N)[C@H](O)[C@H](C)O1 [DOXORUBICIN] | – | – | – | – | – | – | – | – | – | – | – | – | – | – | – | Activity [1]: Active; Activity [2]: Active; Activity [3]: Non-Toxic; Activity [4]: Active
2 | Cc1noc2c1-c1ccccc1C(c1ccc(Cl)cc1)=N[C@H]2CC(=O)OC(C)(C)C | – | – | – | – | – | – | – | – | – | – | – | – | – | – | – | IC50 [5]: 580 nM
3 | CCNC(=O)C[C@@H]1N=C(c2ccc(Cl)cc2)c2ccccc2-c2c(C)noc21 | 52 nM | 18 mL/min/kg | 42 mL/min/kg | 29 mL/min/kg | 0.02 | 0.01 | 0.04 | 61 mL/min/kg | 210 nM | 0.02 | – | – | – | – | – | –
4 | Cc1noc2c1-c1ccc(-c3cn(C)cn3)cc1C(c1ccc(Cl)cc1)=N[C@H]2CC(N)=O | 11 nM | 11 mL/min/kg | < 10 mL/min/kg | 23 mL/min/kg | 0.11 | 0.11 | 0.14 | 28 mL/min/kg | 30 nM | 0.14 | – | – | – | – | – | –
5 | Cc1noc2c1-c1ccccc1C(c1ccc(Cl)cc1)=N[C@H]2CC(N)C(F)(F)F (some centres not stated) | 11000 nM | 13 mL/min/kg | 38 mL/min/kg | 27 mL/min/kg | 0.01 | 0.01 | 0.01 | 41 mL/min/kg | > 4000 nM | 0.01 | – | – | – | – | – | –
6 | COc1ccc2c(c1)C(c1ccc(Cl)cc1)=N[C@@H](CC(N)=O)c1onc(C)c1-2 | 17 nM | 9 mL/min/kg | 35 mL/min/kg | 21 mL/min/kg | 0.03 | 0.03 | 0.06 | 26 mL/min/kg | 64 nM | 0.05 | 66% | 1.7 L/kg | 36.7 mL/min/kg | 617 mL/min/kg | 38.4 min | Tmax [16]: 49.8 min; fAUC [18]: 0.51 µM·h; Cmax [21]: 1600 nM; AUC(0-inf) [24]: 8.5 µM·h; bioavailability [25]: 60%
7 | Cc1noc2c1-c1ccnc(N)c1C(c1ccc(Cl)cc1)=NC2 | 90 nM | – | – | – | – | – | – | – | – | – | – | – | – | – | – | EC50 [26]: 720 nM
8 | COCCNC(=O)C[C@@H]1N=C(c2ccc(Cl)cc2)c2ccccc2-c2c(C)noc21 | 56 nM | 19 mL/min/kg | 45 mL/min/kg | 30 mL/min/kg | 0.03 | 0.01 | 0.07 | 82 mL/min/kg | 270 nM | < 0.01 | 66% | 1.8 L/kg | 36.7 mL/min/kg | 517 mL/min/kg | 72 min | Tmax [16]: 40.2 min; fAUC [18]: 0.084 µM·h; Cmax [21]: 380 nM; AUC(0-inf) [24]: 1.2 µM·h; bioavailability [25]: 11%
9 | Cc1noc2c1-c1ccccc1C(c1ccc(C#N)cc1)=N[C@H]2CC(N)=O | 94 nM | 9 mL/min/kg | 16 mL/min/kg | < 14 mL/min/kg | 0.22 | 0.13 | 0.33 | 29 mL/min/kg | 220 nM | 0.11 | 39% | 1.2 L/kg | 21.7 mL/min/kg | 65 mL/min/kg | 39.6 min | AUC(0-inf) [27]: 5.9 µM·h; fAUC [28]: 2 µM·h; Tmax [29]: 49.8 min; Cmax [30]: 1800 nM; bioavailability [31]: 56%
10 | Cc1cccc2c1C(c1ccc(Cl)cc1)=N[C@@H](CC(N)=O)c1onc(C)c1-2 | 13 nM | 11 mL/min/kg | 37 mL/min/kg | 24 mL/min/kg | 0.02 | 0.02 | 0.04 | 47 mL/min/kg | 140 nM | 0.02 | 76% | 2.5 L/kg | 41.7 mL/min/kg | 1050 mL/min/kg | 59.4 min | AUC(0-inf) [27]: 4.9 µM·h; fAUC [28]: 0.2 µM·h; Tmax [29]: 120 min; Cmax [30]: 1200 nM; bioavailability [31]: 92%
11 | Cc1noc2c1-c1ccc(-c3ccc(N)nc3)cc1C(c1ccc(Cl)cc1)=N[C@H]2CC(N)=O | 7 nM | 13 mL/min/kg | 34 mL/min/kg | 25 mL/min/kg | 0.02 | 0.02 | 0.09 | 36 mL/min/kg | 33 nM | 0.04 | 230% | 5.4 L/kg | 127 mL/min/kg | 1400 mL/min/kg | 40.8 min | –
12 | Cc1ccc(C2=N[C@@H](CC(N)=O)c3onc(C)c3-c3ccccc32)cc1 | 52 nM | 11 mL/min/kg | 49 mL/min/kg | 29 mL/min/kg | 0.08 | 0.07 | 0.1 | 78 mL/min/kg | 170 nM | 0.1 | – | – | – | – | – | –
